Measured values: ChEMBL document CHEMBL2331240, “Focused library development of 2-phenylacrylamides as broad spectrum cytotoxic agents” (2013)
Calls of active or inactive are those of the source. The rule behind the calls is not given here.

Experiments:
DU-145 [1] = assay: Cytotoxicity against human DU145 cells assessed as growth inhibition at 25 uM measured after 72 hrs by MTT assay; format: functional, cell-based
In short: (§1)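 Log-phase cells were plated in duplicate at 2500–4000 cells/well in DMEM with 10% FBS, glutamine and antibiotics, at 37 °C under 5% CO2. Drug was added 24 h after plating from a 40 mM DMSO stock, to a final 25 μM. After 72 h exposure, MTT was read at 540 nm and % growth inhibition was calculated, with 100% meaning total growth inhibition.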

SJ-G2 = assay: Cytotoxicity against human SJ-G2 cells assessed as growth inhibition at 25 uM measured after 72 hrs by MTT assay; format: functional, cell-based; in short: as §1
SW480 [2] = assay: Cytotoxicity against human SW480 cells assessed as growth inhibition at 25 uM measured after 72 hrs by MTT assay; format: functional; conditions: for inhibition of growth at 25 µM: SW480, 72 h, read-out: GI; in short: as §1
NCI-H460 = assay: Cytotoxicity against human H460 cells assessed as growth inhibition at 25 uM measured after 72 hrs by MTT assay; format: functional, cell-based; in short: as §1
HT-29 [3] = assay: Cytotoxicity against human HT-29 cells assessed as growth inhibition at 25 uM measured after 72 hrs by MTT assay; format: functional, cell-based; in short: as §1
[4] = (§2) Cytotoxicity against human BE(2)-C cells assessed as growth inhibition at 25 uM measured after 72 hrs by MTT assay; format: functional; conditions: read-out: GI; in short: as §1
SMA = assay: Cytotoxicity against mouse SMA cells assessed as growth inhibition at 25 uM measured after 72 hrs by MTT assay
MCF7 [5] = assay: Cytotoxicity against human MCF7 cells assessed as growth inhibition at 25 uM measured after 72 hrs by MTT assay; format: functional; conditions: for inhibition of growth at 25 µM: MCF7, 72 h, read-out: GI; in short: as §1
A2780 [6] = assay: Cytotoxicity against human A2780 cells assessed as growth inhibition at 25 uM measured after 72 hrs by MTT assay; format: functional; in short: as §1
MIA = assay: (§3) Cytotoxicity against human MIA cells assessed as growth inhibition at 25 uM measured after 72 hrs by MTT assay; format: functional; in short: as §1
A-431 [7] = assay: Cytotoxicity against human A431 cells assessed as growth inhibition at 25 uM measured after 72 hrs by MTT assay; format: functional, cell-based; in short: as §1
[8] = Cytotoxicity against human BE(2)-C cells assessed as growth inhibition at 100 uM measured after 72 hrs by MTT assay; format: functional; conditions: read-out: GI
[9] = Cytotoxicity against human BE(2)-C cells assessed as growth inhibition measured after 72 hrs by MTT assay; format: functional
In short: (§4)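 Cells in log phase were seeded in duplicate at 2500–4000 cells/well in supplemented DMEM (37 °C, 5% CO2). Drug from a 40 mM DMSO stock was added on day 0, 24 h post-plating. Read-out was MTT absorbance at 540 nm after 72 h.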

A-431 [10] = assay: Cytotoxicity against human A431 cells assessed as growth inhibition measured after 72 hrs by MTT assay; format: functional; conditions: A-431, 72 h; in short: as §4
MCF7 [11] = assay: Cytotoxicity against human MCF7 cells assessed as growth inhibition measured after 72 hrs by MTT assay; format: functional; conditions: MCF7, 72 h; in short: as §4
SW480 [12] = assay: Cytotoxicity against human SW480 cells assessed as growth inhibition at 100 uM measured after 72 hrs by MTT assay; format: functional; conditions: SW480, 72 h, read-out: GI
SW480 [13] = assay: Cytotoxicity against human SW480 cells assessed as growth inhibition measured after 72 hrs by MTT assay; format: functional; conditions: SW480, 72 h; in short: as §4
[14] = Cytotoxicity against human SJ-G2 cells assessed as growth inhibition measured after 72 hrs by MTT assay; format: functional; conditions: SJ-G2, 72 h; in short: as §4
[15] = Cytotoxicity against human SJ-G2 cells assessed as growth inhibition at 100 uM measured after 72 hrs by MTT assay; format: functional; conditions: SJ-G2, 72 h, read-out: GI
DU-145 [16] = assay: Cytotoxicity against human DU145 cells assessed as growth inhibition measured after 72 hrs by MTT assay; format: functional; conditions: DU-145, 72 h; in short: as §4
MCF7 [17] = assay: Cytotoxicity against human MCF7 cells assessed as growth inhibition at 100 uM measured after 72 hrs by MTT assay; format: functional; conditions: MCF7, 72 h, read-out: GI
[18] = Cytotoxicity against human H460 cells assessed as growth inhibition measured after 72 hrs by MTT assay; format: functional; conditions: NCI-H460, 72 h; in short: as §4
[19] = Cytotoxicity against mouse SMA cells assessed as growth inhibition measured after 72 hrs by MTT assay
[20] = Cytotoxicity against human MIA cells assessed as growth inhibition at 100 uM measured after 72 hrs by MTT assay; format: functional; conditions: read-out: GI
A2780 [21] = assay: Cytotoxicity against human A2780 cells assessed as growth inhibition measured after 72 hrs by MTT assay; format: functional; conditions: A2780, 72 h; in short: as §4
HT-29 [22] = assay: Cytotoxicity against human HT-29 cells assessed as growth inhibition measured after 72 hrs by MTT assay; format: functional; conditions: HT-29, 72 h; in short: as §4
[23] = Cytotoxicity against human MIA cells assessed as growth inhibition measured after 72 hrs by MTT assay; format: functional; in short: as §4
A2780 [24] = assay: Cytotoxicity against human A2780 cells assessed as growth inhibition at 100 uM measured after 72 hrs by MTT assay; format: functional; conditions: A2780, 72 h, read-out: GI
A-431 [25] = assay: Cytotoxicity against human A431 cells assessed as growth inhibition at 100 uM measured after 72 hrs by MTT assay; format: functional; conditions: A-431, 72 h, read-out: GI
HT-29 [26] = assay: Cytotoxicity against human HT-29 cells assessed as growth inhibition at 100 uM measured after 72 hrs by MTT assay; format: functional; conditions: HT-29, 72 h, read-out: GI
[27] = Cytotoxicity against mouse SMA cells assessed as growth inhibition at 100 uM measured after 72 hrs by MTT assay; conditions: read-out: GI
[28] = Cytotoxicity against human H460 cells assessed as growth inhibition at 100 uM measured after 72 hrs by MTT assay; format: functional; conditions: NCI-H460, 72 h, read-out: GI
DU-145 [29] = assay: Cytotoxicity against human DU145 cells assessed as growth inhibition at 100 uM measured after 72 hrs by MTT assay; format: functional; conditions: DU-145, 72 h, read-out: GI
BE(2)-C = assay: as §2; format: functional; in short: as §1
[30] = as §3; format: functional; conditions: read-out: GI; in short: as §1

Compound: N#C/C(=C\c1ccc(Cl)c(Cl)c1)C(=O)c1c[nH]c2ccccc12
- growth inhibition (GI) (DU-145 [1]): inactive
- growth inhibition (GI) (SJ-G2): inactive
- inhibition of growth at 25 µM (SW480 [2]): 33%
- growth inhibition (GI) (NCI-H460): inactive
- growth inhibition (GI) (HT-29 [3]): inactive
- inhibition of growth at 25 µM [4]: 33%
- growth inhibition (GI) (SMA): inactive
- inhibition of growth at 25 µM (MCF7 [5]): 42%
- inhibition of growth at 25 µM (A2780 [6]; A2780, 72 h, read-out: GI): 32%
- growth inhibition (GI) (MIA): inactive
- growth inhibition (GI) (A-431 [7]): inactive

Compound: N#C/C(=C\c1ccc(Cl)cc1)C(=O)c1ccc[nH]1
- inhibition of growth at 100 µM [8]: 31%
- GI50 [9]: 34 µM
- GI50 (A-431 [10]): 52 µM
- GI50 (MCF7 [11]): 27 µM
- inhibition of growth at 100 µM (SW480 [12]): 31%
- GI50 (SW480 [13]): 34 µM
- GI50 [14]: 37 µM
- inhibition of growth at 100 µM [15]: 31%
- GI50 (DU-145 [16]): 61 µM
- inhibition of growth at 100 µM (MCF7 [17]): 31%
- GI50 [18]: 43 µM
- GI50 [19]: 38 µM
- inhibition of growth at 100 µM [20]: 31%
- GI50 (A2780 [21]): 35 µM
- GI50 (HT-29 [22]): 36 µM
- GI50 [23]: 48 µM
- inhibition of growth at 100 µM (A2780 [24]): 31%
- inhibition of growth at 100 µM (A-431 [25]): 31%
- inhibition of growth at 100 µM (HT-29 [26]): 31%
- inhibition of growth at 100 µM [27]: 31%
- inhibition of growth at 100 µM [28]: 31%
- inhibition of growth at 100 µM (DU-145 [29]): 31%

Compound: N#C/C(=C\c1c[nH]c2ccccc12)C(=O)c1ccc[nH]1
- growth inhibition (GI) (DU-145 [1]): inactive
- growth inhibition (GI) (SJ-G2): inactive
- inhibition of growth at 25 µM (SW480 [2]): 43%
- growth inhibition (GI) (NCI-H460): inactive
- growth inhibition (GI) (HT-29 [3]): inactive
- inhibition of growth at 25 µM [4]: 49%
- growth inhibition (GI) (SMA): inactive
- inhibition of growth at 25 µM (MCF7 [5]): 56%
- growth inhibition (GI) (A2780 [6]): inactive
- growth inhibition (GI) (MIA): inactive
- growth inhibition (GI) (A-431 [7]): inactive

Compound: COc1ccc(CNC(=O)/C(C#N)=C/c2cc3ccccc3o2)cc1
- growth inhibition (GI) (DU-145 [1]): inactive
- growth inhibition (GI) (SJ-G2): inactive
- growth inhibition (GI) (SW480 [2]): inactive
- growth inhibition (GI) (NCI-H460): inactive
- growth inhibition (GI) (HT-29 [3]): inactive
- growth inhibition (GI) (BE(2)-C): inactive
- growth inhibition (GI) (SMA): inactive
- inhibition of growth at 25 µM (MCF7 [5]): 40%
- growth inhibition (GI) (A2780 [6]): inactive
- inhibition of growth at 25 µM [30]: 34%
- growth inhibition (GI) (A-431 [7]): inactive

Compound: COc1ccc(/C=C(\C#N)C(=O)c2c[nH]c3ccccc23)cc1
- growth inhibition (GI) (DU-145 [1]): inactive
- growth inhibition (GI) (SJ-G2): inactive
- growth inhibition (GI) (SW480 [2]): inactive
- growth inhibition (GI) (NCI-H460): inactive
- growth inhibition (GI) (HT-29 [3]): inactive
- growth inhibition (GI) (BE(2)-C): inactive
- growth inhibition (GI) (SMA): inactive
- growth inhibition (GI) (MCF7 [5]): inactive
- growth inhibition (GI) (A2780 [6]): inactive
- growth inhibition (GI) (MIA): inactive
- growth inhibition (GI) (A-431 [7]): inactive

Compound: COc1ccc(/C=C(\C#N)C(=O)c2ccc[nH]2)cc1
- growth inhibition (GI) (DU-145 [1]): inactive
- growth inhibition (GI) (SJ-G2): inactive
- growth inhibition (GI) (SW480 [2]): inactive
- growth inhibition (GI) (NCI-H460): inactive
- growth inhibition (GI) (HT-29 [3]): inactive
- growth inhibition (GI) (BE(2)-C): inactive
- growth inhibition (GI) (SMA): inactive
- growth inhibition (GI) (MCF7 [5]): inactive
- growth inhibition (GI) (A2780 [6]): inactive
- growth inhibition (GI) (MIA): inactive
- growth inhibition (GI) (A-431 [7]): inactive

Compound: Cc1ccc(/C=C(\C#N)C(=O)c2ccc[nH]2)cc1
- growth inhibition (GI) (DU-145 [1]): inactive
- growth inhibition (GI) (SJ-G2): inactive
- growth inhibition (GI) (SW480 [2]): inactive
- growth inhibition (GI) (NCI-H460): inactive
- growth inhibition (GI) (HT-29 [3]): inactive
- growth inhibition (GI) (BE(2)-C): inactive
- growth inhibition (GI) (SMA): inactive
- growth inhibition (GI) (MCF7 [5]): inactive
- growth inhibition (GI) (A2780 [6]): inactive
- growth inhibition (GI) (MIA): inactive
- growth inhibition (GI) (A-431 [7]): inactive
